Source: PubChem
An excerpt weighted towards active compounds, which were near 5.1% of everything screened.
STAT1 act: activators of IFN-gamma induced STAT1 signaling; 2.6% of 200,000 active; NIH 3T3 STAT1-luciferase reporter, luminescence; 100% = IFN-gamma alone, no compound; AID 932; activation (% of control), % at 5.5 µM;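 active = activation above the screen-wide mean activation plus 3 SD, cut at about 130% in these data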
STAT1 inh: inhibitors of IFN-gamma induced STAT1 signaling. NIH 3T3 STAT1-luciferase reporter, luminescence. 0.35% of 200,000 active. inhibition, % at 5.5 µM;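 active = inhibition above a set limit, the mean inhibition across all tested compounds plus 3 SD, cut at about 34% in these data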
STAT3 act: STAT3 signaling activation; U3A cells, IL-6 STAT3-luciferase reporter, luminescence; 100% = signal with IL-6 EC80 alone; activation (% of control), % at 5.6 µM; AID 871; 0.91% of 190,000 active;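 active = activation above the screen-wide mean of compound activation plus 3 SD, cut at about 130% in these data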
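system = STAT3-luciferase reporter U3A cells | reagent = IL-6 stimulus at 33 ng/mL final | timing = 1 h compound pre-exposure, 6 h IL-6 stimulation, 37 °C | measured by = luminescence | evaluation = % activation versus median of IL-6-stimulated wells | control set = IL-6-only wells as 100% reference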
NF-kB neuron act: NF-kB expression increase, human neuronal cells; NF-kB reporter expression; hits give high values; fold change at 12.5 µM; 1.6% of 190,000 active; AID 1239; in the data active = fold change above about 3.3
APP 5'UTR act: activates APP 5'UTR luciferase reporter | SH-SY5Y APP 5'UTR luciferase reporter, luminescence; zero percent = DMSO vehicle wells | activation, % at 2 µM | AID 1276 | 1% of 190,000 active;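 active = activation above a set limit, based on mean plus 3 SD of controls, cut at about 140% in these data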
STAT3 blocker: inhibitors of IL-6 induced STAT3 signaling | AID 862 | inhibition, % at 5.5 µM | U3A cells, IL-6 STAT3-luciferase reporter, luminescence; host cell line lacks STAT1 | 0.89% of 190,000 active;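 active = inhibition above the mean inhibition across all screened compounds plus 3 SD, cut at about 44% in these data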
Large screens that a line does not name were inactive.

COc1cc(S(=O)(=O)N2CCN(c3ccccc3)CC2)ccc1F	none
C/C=C/C=C/C(=O)Nc1nccs1	none
CN(C)S(=O)(=O)N1CCN(c2ccc([N+](=O)[O-])c(N3CCOCC3)c2)CC1	STAT3 act 135.7
CCOc1ccc(C(CC(=O)O)NC(=O)CCCOc2ccc(Cl)cc2C)cc1 (centres undefined)	none
Cc1cc(NC(=O)c2ccc3c(c2)C(=O)N(C2CCCCC2)C3=O)no1	none
CCC(=O)c1ccccc1OCCN1C(=O)NC(C)(C)C1=O	none
COc1ccc(CNC(=O)CN(C(=O)CCC(=O)Nc2ccccn2)c2cccc(C)c2)cc1	none
O=C(CCc1nnc(-c2ccc3c(c2)OCO3)o1)NC(c1ccccn1)C(F)(F)F (centres undefined)	none (no result: NF-kB neuron act)
CC(C)(C)c1ccc(OCCCC(=O)N2CCOCC2)cc1	STAT1 act 132
O=C(CCc1nnc(Cc2ccc(-c3ccccc3)cc2)o1)N1CCCC1	none
O=c1oc2ccccc2cc1NCc1ccccc1O	NF-kB neuron act 3.58
O=C(Nc1ccc2ccccc2c1)c1cccnc1	STAT1 act 137.0, NF-kB neuron act 5.01
Cc1nn(-c2ccc(Cl)c(Cl)c2Cl)c(=O)c2ccccc12	none
COc1ccc2c(c1)Cc1sc(NC(C)=O)nc1-2	STAT1 act 146
Fc1cccc(/C=N/Nc2ccccn2)c1	STAT1 act 138.2
CCN(CC)C(=O)/C(NC(=O)c1ccccc1)=C(/Sc1ncccn1)c1ccccc1	none
Cn1cccc1-c1cc(C(=O)N2CCc3c([nH]c4ccccc34)C2c2ccccn2)[nH]n1 (centres undefined)	none
CCCCOc1ccc(OC(=O)c2cccnc2)cc1	none
CCOC(=O)c1c(NC(=O)CSc2c[nH]c3ccccc23)sc2c1CCC2	NF-kB neuron act 4.04
O=C(CCc1ccccc1)c1ccc2c(c1)OCCCO2	none
O=C1c2ccccc2C(=O)N1CCCc1c[nH]c2ccccc12	none
C=CCNC(=S)N/N=C(\C)c1ccccn1	STAT1 act 135.7
CCOC(=O)C(C)On1c(-c2ccc(Cl)cc2)nc2ccc([N+](=O)[O-])cc21 (centres undefined)	STAT1 act 132.9, NF-kB neuron act 5.8
Cc1cc(C)n2nc(SCC(=O)c3cc(C)n(-c4cc(C)on4)c3C)nc2n1	none
CSc1nc(-c2ccccc2)cn1-c1ccc(NC(C)=O)cc1	none
O=C(Nc1nc2ccccc2[nH]1)c1cc2ccccc2o1	NF-kB neuron act 5.45, APP 5'UTR act 263.2
Cc1ccc(-c2nnc(-c3cccs3)o2)cc1	NF-kB neuron act 5.48, APP 5'UTR act 140.5
COc1ccc(C(=O)Nc2sc3c(c2C#N)CCN(C(C)=O)C3)cc1	none
Cc1cc(C)n(-c2ccc(C(=O)Nc3nnc(C)s3)cc2)n1	none
O=Cc1c(OCc2ccccc2)ccc2ccccc12	STAT1 act 134.2
Cc1ccc2[nH]c3c(N4CCc5ccccc5C4)ncnc3c2c1	STAT3 blocker 72.9
CC(C)(C)C(=O)CSc1nnc(Nc2ccccc2)s1	STAT1 act 130.2
O=C1CCN(C(=O)/C=C/c2ccccc2)c2ccccc21	STAT1 act 129.3
O=C(NC(=S)Nc1ccc2c(c1)OCCO2)c1ccccc1	NF-kB neuron act 4.69, APP 5'UTR act 178.8
CCOC(=O)c1cnc(-c2ccccc2)nc1N	STAT1 act 146, NF-kB neuron act 5
Cc1ccc(NC(=O)c2noc3c2CCC3)cc1C	NF-kB neuron act 8.26, APP 5'UTR act 181.9
C/C(=N/NC(=O)c1cnccn1)c1cccs1	STAT1 act 135.1
O=C(Nc1ccc2c(c1)OCCO2)c1c(F)cccc1F	NF-kB neuron act 4.05
CCOC(=O)c1sc(NC(=O)Nc2ccc(Cl)cc2)nc1C	STAT1 act 129.1
O=C(CSCc1ccccc1)N=Nc1c(O)[nH]c2ccccc12	none
O=S(=O)(Cc1cc(-c2ccc(Cl)cc2)no1)c1ccccc1	STAT1 act 135.0
CCOc1cccc(NC(=O)Cc2cccs2)c1	none
Clc1ccc(-c2csc(Nc3ccccc3)[n+]2Cc2ccco2)c(Cl)c1	STAT1 act 140.4
CCC(CC)c1nnc(NC(=O)C2COc3ccccc3O2)s1 (centres undefined)	STAT1 act 136.9
O=C(OCc1csc(-c2ccccc2)n1)c1ccc(O)cc1	STAT1 act 149.7
CCCc1ccc(C#N)c(SC2CC(=O)N(c3ccc(OC)cc3)C2=O)n1 (centres undefined)	none
COc1ccccc1-c1cc(C(=O)NCCc2ccccc2)no1	NF-kB neuron act 3.8
O=C(Nc1ccncc1)C1COc2ccccc2O1 (centres undefined)	none
O=C(N/N=C/C(Cl)=C/c1ccccc1)c1ccncc1	none
Cn1cc(C(=O)Nc2ccc(F)c(Cl)c2)cn1	none
COC(=O)c1cc(NC(=O)C2CC2)cc(C(=O)OC)c1	none
Cc1ccc(C#N)c(SCC(=O)Nc2nccs2)n1	APP 5'UTR act 175
CS(=O)(=O)N1CCN(c2ccc(NC(=O)c3ccc(Br)o3)cc2)CC1	STAT1 act 130.0
CCOC(=O)c1c(NC(=O)CSc2c[nH]c3ccccc23)sc2c1CCCC2	STAT3 act 134.6
C=CCNc1nc(Nc2ccc(OC)cc2OC)nc(OCC)n1	none
COc1cccc2sc(Nc3nnc(-c4cccs4)o3)nc12	STAT1 act 139.1, STAT3 act 172.1
Oc1c(CN2CCOCC2)cc(COCc2ccccc2)c2cccnc12	NF-kB neuron act 4.22
CCOC(=O)c1ccc(-c2cccc(C(F)(F)F)c2)nc1C	none
CC1CCN(c2ccc(NC(=O)Cc3ccccc3)cc2)CC1	STAT1 act 142
N/C(=N\OC(=O)c1cccc(Br)c1)c1ccc(Br)cc1	none
CC(=O)Nc1ccc(C(=O)/C=C/c2ccco2)cc1	none
CCCOc1cccc(C(=O)Nc2ccc(Br)cc2F)c1	STAT1 act 135.9
Cc1ccc(NC(=O)/C=C/c2cccs2)c([N+](=O)[O-])c1	STAT1 act 146, NF-kB neuron act 7, APP 5'UTR act 173
COc1cc(C)ccc1OCCCOc1ccccc1Cl	STAT1 act 144
CC(NC(N)=O)C(=O)OCC(=O)c1ccc(-c2ccccc2)cc1 (centres undefined)	none
C=CCSc1n[nH]c(-c2ccc(OCCC)cc2)n1	STAT1 act 149.8, NF-kB neuron act 3.84
CN(C)c1ccc(CC(=O)c2nc3ccccc3s2)cc1	STAT1 act 134
CCOC(=O)/C(=N/Nc1ccc(OC)cc1)Sc1nnc(CCc2ccccc2)n1-c1ccccc1	none
COc1ccc(C(=O)c2cc3cccc(OC)c3o2)cc1	STAT1 act 150.5, NF-kB neuron act 4.18
Oc1csc(Cc2nc(-c3ccc4ccccc4c3)cs2)n1	STAT1 act 129, STAT3 act 163
